# Test results published in PubChem BioAssay AID2300 (The Scripps Research Institute Molecular Screening Center, 2010).
# The whole screen tested about 320,000 compounds, of which about 380 (0.12%) were called active. Only a selection was taken, and actives are over-represented in it overall. Values without a mark were called inactive.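 The calls were made as follows: active = percent inhibition above the cutoff of mean plus 3 SD of all tested compounds, set per screening campaign (cut at about 20% in these data); inactive = the rest.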
# Target: Photoreceptor-specific nuclear receptor (Homo sapiens) (UniProt Q9Y5X4)
# Assay: disruption of NR2E3 corepressor interaction – biochemical, TR-FRET, GST-NR2E3, biotin-RetCOR, NR2E3 agonist project, primary screen (AID 2300);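 also: 0% = DMSO wells and 100% = biotin wells as full block of FRET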
# Conditions: 1536-well, at 4.78 µM, active compounds read high
# Method in brief: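 Material: NR2E3–RetCOR corepressor complex / Amount: 1.35 nM GST-NR2E3 / Medium: Tris pH 7.5 / Compound: single nominal compound dose of 4.8 µM / Incubation: 5 h at 4 °C / Technique: TR-FRET, Eu(K)-anti-GST donor, streptavidin-D2 acceptor, ex 340, em 617/671 nm / Read-out basis: percent loss of FRET ratio relative to control wells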
# Chain of Photoreceptor-specific nuclear receptor (Homo sapiens) (Q9Y5X4 whole entry, looked up): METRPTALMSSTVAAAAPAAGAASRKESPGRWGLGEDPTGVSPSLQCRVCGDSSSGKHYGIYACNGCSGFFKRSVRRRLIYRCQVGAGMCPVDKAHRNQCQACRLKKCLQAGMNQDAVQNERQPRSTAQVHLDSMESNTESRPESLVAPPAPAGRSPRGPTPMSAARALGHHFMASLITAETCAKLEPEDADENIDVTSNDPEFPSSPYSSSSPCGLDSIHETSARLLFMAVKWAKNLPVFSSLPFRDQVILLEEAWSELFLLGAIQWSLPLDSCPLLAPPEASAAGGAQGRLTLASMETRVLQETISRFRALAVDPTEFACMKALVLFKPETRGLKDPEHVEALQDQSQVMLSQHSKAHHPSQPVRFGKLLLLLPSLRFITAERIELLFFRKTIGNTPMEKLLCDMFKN
row,Structure (SMILES),inhibition of corepressor binding
1,O=C(COc1ccc2c3c(c(=O)oc2c1)CCCC3)NCC(O)c1ccccc1 (centres undefined),1.28%
2,FC(F)Oc1ccccc1NC(=S)Nc1cccc(Cl)c1Cl,3.12%
3,COc1cccc(N(CC(=O)NCCSc2ccccn2)S(C)(=O)=O)c1,-2.09%
4,CN(c1ccccc1)S(=O)(=O)c1cccc(NC(=O)Cc2ccc(Cl)cc2)c1,4.43%
5,COC(=O)[C@]1(C)N[C@H](c2ccc(-c3ccc(Cl)c(Cl)c3)cc2)[C@@H]2C(=O)N(C)C(=O)[C@@H]21,-0.27%
6,O=C(NNC(=O)C1CCC1)c1ccccc1,3.19%
7,O=C(CNCc1ccco1)Nc1cc(S(=O)(=O)N2CCOCC2)ccc1N1CCCC1,6.04%
8,CC[N+](C)(CC)CCC[n+]1c(-c2ccccc2)c2cc(N)ccc2c2ccc(N)cc21,41.5% (active)
9,CC(C)c1ccc(C2C(C(=O)c3ccco3)=C(O)C(=O)N2CC2CCCO2)cc1 (centres undefined),22.2% (active)
10,O=C(Cn1cncn1)N/N=C/c1c2ccccc2cc2ccccc12,-7.82%
11,N#Cc1ccc(C(=O)OCC(=O)NC(=O)NC2CCCCC2)cc1,0.11%
12,Cc1ccc(C(=O)N/C(=C/c2ccc(-c3cccc([N+](=O)[O-])c3)o2)C(=O)NCCCN(C)C)cc1,-3.84%
13,CCOc1cc(C2C(C(=O)c3ccco3)=C(O)C(=O)N2Cc2ccccc2)ccc1O (centres undefined),5.32%
14,NNC(=O)CSc1nnc(-c2ccccc2)n1-c1ccccc1,3.63%
15,CN(C)CCOc1cccc(Br)c1,-0.9%
16,COc1ccc(-c2cc(C(=O)N/N=C/c3cccnc3)c3ccccc3n2)c(OC)c1,6.06%
17,CN(C(=O)CSc1nnc(Nc2ccccc2)s1)C1CCS(=O)(=O)C1 (centres undefined),0.29%
18,CCOC(=O)c1ccc(NC(=S)N2CCCC2)cc1,0.82%
19,CC1(C)CN(c2ccc(-c3ccnc4ncnn34)cc2)C1=O,-0.76%
20,COc1cc2[nH]c(=S)n(CCN3CCCCC3C)c(=O)c2cc1OC (centres undefined),0.84%

row,Structure (SMILES),inhibition of corepressor binding
1,Cc1nc(SCC(=O)NC2CCCC2)[nH]c(=O)c1C,-2.03%
2,O=C(NCCO)C(=O)NCC(c1ccc2c(c1)OCO2)N1CCN(c2ccc(F)cc2)CC1 (centres undefined),-1.84%
3,Cn1c(=O)c(=O)n(C)c2cc(S(=O)(=O)CCC(=O)N3CCCCC3)ccc21,1.89%
4,O=C(CSc1nc2c(cnn2-c2ccc(F)cc2)c(=O)[nH]1)N1CCCCCC1,-0.57%
5,O=c1[nH]cccc1-c1nc2ccccc2n1Cc1ccc(Cl)cc1,5.14%
6,CC(C)CN(C(=O)CSc1nncn1C)C1CCS(=O)(=O)C1 (centres undefined),2.15%
7,O=C(CCN1C(=O)c2ccncc2C1=O)Nc1cc(F)ccc1F,-0.36%
8,COc1cc(C(F)(F)F)c(C(=O)N(C)c2ccc(Cl)cc2)cn1,-2.07%
9,COc1cc(C2C3C(=O)N(c4ccccc4)C(=O)C3ON2c2ccccc2)ccc1O (centres undefined),1.53%
10,CCOc1cc(C(=O)Nc2ccc(S(=O)(=O)Nc3cnc4ccccc4n3)cc2)cc(OCC)c1OCC,0.9%
11,O=C(Nc1cc(S(=O)(=O)N2CCOCC2)ccc1Cl)c1cc(=O)c2ccccc2o1,1.24%
12,O=c1ccc2c(-c3ccccc3S(=O)(=O)O)c3ccc(O)c(O)c3oc-2c1O,13.9%
13,N=c1n(CCc2ccccc2)c2ccccc2n1Cc1ccccc1F,-5.83%
14,CCC(CC)C(=O)Nc1c2c(nn1-c1ccc(C)cc1)CS(=O)(=O)C2,0.73%
15,O=C(NCC(c1ccco1)N1CCc2ccccc21)c1cccc(F)c1 (centres undefined),-1.2%
16,C/C(=N/O)c1ccc(N2C(=O)C3C4C=CC(C3C2=O)C2C3C(=O)N(c5ccc(/C(C)=N/O)cc5)C(=O)C3C42)cc1 (centres undefined),-3.35%
17,Cc1ccccc1NC(=O)COc1cccc2c1CCNC2=O,-2.78%
18,CC(C)C[C@@H](N)c1nnc(SCC(=O)c2ccc(Cl)cc2)o1,-0.27%
19,Cc1cc(C)n(CC(C)NCc2c(C(=O)N3CCOCC3)nc3c(C)cccn23)n1 (centres undefined),-0.74%
20,O=C(/C=N/O)Nc1ccccc1,-4.21%

row,Structure (SMILES),inhibition of corepressor binding
1,CCC[C@H]1CCCC/C=C\CCCC(=O)OCCN1C(=O)OC(C)(C)C,-1.54%
2,CCc1cc2c(SCC(=O)Nc3ncc(Cl)c(C)c3Cl)ncnc2s1,2.24%
3,CCOc1ccc(CCNC(=O)C2=C(C)C(=O)OC23CCC(C)CC3)cc1OCC (centres undefined),-3.37%
4,Cc1ccc(NC(=O)C2(N3CCC3=O)CCCCC2)cc1,3.49%
5,O=C(COC(=O)c1ccccc1SCC(=O)NC1CCCCC1)NC1CCCCC1,-5.62%
6,Cc1ccccc1C(CC(=O)c1cccs1)C(C#N)C#N (centres undefined),3.7%
7,O=C(NCCCN1CCOCC1)C1CCCN(S(=O)(=O)N2CCCCC2)C1 (centres undefined),0.58%
8,O=C(C1=C(O)C(=O)N(Cc2ccccc2)C1c1ccco1)c1ccco1 (centres undefined),13%
9,COc1ccc(C)cc1S(=O)(=O)NCCc1ccccc1,2.48%
10,O=C(Nc1ccccn1)C1CCN(S(=O)(=O)c2ccc3c(c2)OCCO3)CC1,2.07%
11,Cc1ccc(Nc2nc(Cl)c(C=O)s2)cc1,3.15%
12,O=C(C(Cc1ccccc1)n1cccc1)N1CCN(C2CCCCC2)CC1 (centres undefined),-0.53%
13,CN(Cc1ccccc1Cl)C(=O)C1CCC(=O)N(CCc2cccc(F)c2)C1 (centres undefined),-0.98%
14,Cc1ccc(CN2CCN(c3ccccc3Cl)CC2)o1,0.07%
15,CCOC(=O)c1ccc(NC(=S)N2CCN(c3ccccn3)CC2)cc1,43.1% (active)
16,COc1ccc2oc(C(=O)N(CC(C)C)C3CCS(=O)(=O)C3)c(C)c2c1 (centres undefined),3.14%
17,COc1ccc(C(=O)OCC(=O)c2ccc(Cl)s2)c(OC)c1OC,-1.77%
18,O=c1cnnc(Nc2ccccc2F)[nH]1,3.47%
19,CCOc1ccccc1N(CC(=O)NC1CCCCC1)C(=O)CCCC(=O)Nc1ccccn1,2.15%
